Test results from ChEMBL document CHEMBL1130063, “Design and synthesis of potent antitumor 5,4'-diaminoflavone derivatives based on metabolic considerations” (J Med Chem, 1997).

Legend:
MCF7 [1] = assay: Growth-Inhibitory activity against MCF-7 Cells in the absence of S-9 Mix; assay type: functional, cell-based, Homo sapiens
How it was run: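 MCF-7 cells were exposed to compound for 6 days in medium without S-9 mix, and cells were counted with a microcell counter.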

MCF7 [2] = assay: Growth-Inhibitory activity against MCF-7 Cells in the presence of S-9 Mix; assay type: functional, cell-based; conditions: Homo sapiens
How it was run: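 MCF-7 cells were exposed to compound for 6 days and counted with a microcell counter. S-9 mix was in the medium at 0.125% of a 30% S-9 mix solution. That solution was made from rat liver S-9, glucose 6-phosphate, β-NADPH, 20 mM HEPES, 50 mM MgCl2, 330 mM KCl and water.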

OVCAR-3 = assay: In vitro Growth Inhibitory activity against OVCAR-3 Human ovarian cancer cell line; assay type: functional, cell-based
How it was run: (§1)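 Cells were grown in RPMI 1640 with 10% FBS. Seeding per well was 3 × 10^3 for T-47D and OVCAR-3, and 1.5 × 10^3 for MKN-28 and PSN-1. Compound exposure lasted 6 days, and cells were counted with a microcell counter.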

SK-BR-3 = assay: In vitro Growth Inhibitory activity against SK-BR-3 Human breast cancer cell line; assay type: functional, cell-based
How it was run: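 SK-BR-3 was seeded at 1 × 10^4 cells/well in McCoy's 5a with 10% FBS, treated for 6 days, and counted with a microcell counter.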

PSN1 = assay: In vitro Growth Inhibitory activity against PSN-1 Human pancreas cancer cell line; assay type: functional, cell-based; how it was run: as §1
T47D = assay: In vitro Growth Inhibitory activity against T-47D Human breast cancer cell line; assay type: functional, cell-based; how it was run: as §1
A-431 = assay: In vitro Growth Inhibitory activity against A431 Human vulva cancer cell line; assay type: functional, cell-based
How it was run: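 A431 was seeded at 1.5 × 10^3 cells/well in Dulbecco's modified Eagle's medium with FBS, treated for 6 days, and counted with a microcell counter.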

HepG2 = assay: In vitro Growth Inhibitory activity against HepG2 Human liver cancer cell line; assay type: functional, cell-based
How it was run: (§2)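 Cells were grown with 10% FBS. Seeding per well was 3 × 10^3 for Ishikawa, 5 × 10^3 for Hep-G2, 2.5 × 10^3 for WiDr and 1.5 × 10^3 for ACHN. Exposure lasted 6 days, followed by microcell-counter cell counts.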

MKN-28 = assay: In vitro Growth Inhibitory activity against MKN Human stomach cancer cell line; assay type: functional, cell-based; how it was run: as §1
Ishikawa = assay: In vitro Growth Inhibitory activity against Ishikawa Human endometrial cancer cell line; assay type: functional, cell-based; how it was run: as §2
MCF7 [3] = assay: In vitro Growth Inhibitory activity against MCF-7 Human breast cancer cell line; assay type: functional, cell-based
How it was run: (§3)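 Each cell line was treated for 6 days, and growth was read by counting cells with a microcell counter.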

ACHN = assay: In vitro Growth Inhibitory activity against ACHN Human kidney cancer cell line; assay type: functional, cell-based; how it was run: as §2
A2780 = assay: In vitro Growth Inhibitory activity against A2780 Human ovarian cancer cell line; assay type: functional, cell-based
How it was run: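 A2780 was seeded at 1 × 10^3 cells/well in RPMI 1640 with 5% FBS, exposed to compound for 6 days, and counted with a microcell counter.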

WiDr = assay: In vitro Growth Inhibitory activity against WiDr Human colon cancer cell line; assay type: functional, cell-based; how it was run: as §2
MDA-MB-453 = assay: In vitro Growth Inhibitory activity against MD-453 Human breast cancer cell line; assay type: functional, cell-based; how it was run: as §3

Nc1ccc(-c2cc(=O)c3c(N)ccc(Cl)c3o2)cc1
IC50 (MCF7 [1]; Homo sapiens, MCF7): 0.0098 µM | IC50 (MCF7 [2]): 0.25 µM

Nc1ccc(-c2cc(=O)c3c(N)ccc(O)c3o2)cc1
IC50 (MCF7 [1]; Homo sapiens, MCF7): 5.3 µM | IC50 (MCF7 [2]): 16 µM

Nc1ccc(-c2cc(=O)c3c(N)c(Br)cc(Br)c3o2)cc1
IC50 (MCF7 [1]; Homo sapiens, MCF7): 6.3 µM

Nc1ccc(-c2cc(=O)c3c(N)ccc(F)c3o2)cc1
IC50 (MCF7 [1]; Homo sapiens, MCF7): 0.0069 µM | IC50 (MCF7 [2]): 0.17 µM

COc1ccc(N)c2c(=O)cc(-c3ccc(N)cc3)oc12
IC50 (MCF7 [1]; Homo sapiens, MCF7): 21 µM | IC50 (MCF7 [1]; mcf7): 19 µM

Nc1ccc(-c2cc(=O)c3c(N)c(F)cc(F)c3o2)cc1F
IC50 (OVCAR-3): 0.014 µM | IC50 (SK-BR-3): 0.0025 µM | IC50 (PSN1): > 1 µM | IC50 (T47D): 0.031 µM | IC50 (A-431): > 1 µM | IC50 (HepG2): 0.0028 µM | IC50 (MKN-28): > 1 µM | IC50 (Ishikawa): 0.013 µM | IC50 (MCF7 [3]): 0.0012 µM | IC50 (ACHN): > 1 µM | IC50 (MCF7 [1]; Homo sapiens, MCF7): 0.0012 µM | IC50 (A2780): 0.0013 µM | IC50 (WiDr): > 1 µM | IC50 (MCF7 [2]): 0.025 µM | IC50 (MDA-MB-453): > 1 µM

Cc1ccc(N)c2c(=O)cc(-c3ccc(N)c(F)c3)oc12
IC50 (MCF7 [1]; Homo sapiens, MCF7): 0.015 µM | IC50 (MCF7 [2]): 0.18 µM

Nc1ccc(-c2cc(=O)c3c(N)c(Cl)ccc3o2)cc1
IC50 (MCF7 [1]; Homo sapiens, MCF7): 0.0039 µM | IC50 (MCF7 [2]): > 10 µM

Nc1ccc(-c2cc(=O)c3c(N)c(F)ccc3o2)cc1
IC50 (MCF7 [1]; Homo sapiens, MCF7): 0.0044 µM | IC50 (MCF7 [2]): 0.13 µM

Nc1ccc(-c2cc(=O)c3c(N)cccc3o2)cc1
IC50 (MCF7 [1]; Homo sapiens, MCF7): 0.0073 µM | IC50 (MCF7 [2]): 0.21 µM

Nc1ccc(-c2cc(=O)c3c(N)c(Cl)cc(Cl)c3o2)cc1
IC50 (MCF7 [1]; Homo sapiens, MCF7): 0.053 µM | IC50 (MCF7 [2]): 0.61 µM

Nc1c(F)cc(-c2cc(=O)c3c(N)c(F)cc(F)c3o2)cc1F
IC50 (MCF7 [1]; Homo sapiens, MCF7): 0.004 µM | IC50 (MCF7 [2]): 0.089 µM

Cc1cc(C)c2oc(-c3ccc(N)c(F)c3)cc(=O)c2c1N
IC50 (MCF7 [1]; Homo sapiens, MCF7): 0.036 µM | IC50 (MCF7 [2]): 0.11 µM

Nc1ccc(-c2cc(=O)c3c(N)c(F)cc(F)c3o2)cc1
IC50 (MCF7 [1]; Homo sapiens, MCF7): 0.006 µM | IC50 (MCF7 [2]): 0.046 µM
